The text below walks through data of ChEMBL document CHEMBL4359895, “Discovery and biological evaluation of darolutamide derivatives as inhibitors and down-regulators of wild-type AR and the mutants” (Eur J Med Chem, 2019).

Values after ≈ are worked out from the molar mass of the structure shown. Active and inactive are the calls of the source. The calls are words filed in the database; no cut-off is given here.

In series [1] the test system is LNCaP. The experiment in a line: Antiproliferative activity against human LNCAP expressing AR assessed as reduction in cell viability incubated for 6 days by CCK-8 assay. As to conditions: 144 h. The series is classed as functional, cell-based. A digest of the protocol:
(§1)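 Cell proliferation assay run on LNCaP/AR, VCaP, 22Rv1, PC-3 and L-02 cells, with PC-3 and L-02 serving as AR-independent toxicity controls. IC50 fitted in GraphPad Prism 5 as the mean of at least two experiments, each in duplicate. Deviations under 35%.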

The test system of series [2] is VCaP. The experiment in a line: Antiproliferative activity against human VCaP expressing AR assessed as reduction in cell viability incubated for 6 days by CCK-8 assay. It is filed as functional, cell-based. Particulars: 144 h. A digest of the protocol:
as §1

The subject of a further series is CWR22R. The experiment in a line: Antiproliferative activity against human 22Rv1 expressing AR assessed as reduction in cell viability incubated for 6 days by CCK-8 assay. It is filed as functional, cell-based. As to conditions: 22Rv1, 144 h. In a few lines:
as §1

In the next series the test system is PC-3. The experiment in a line: Cytotoxicity against human PC3 assessed as reduction in cell viability incubated for 6 days by CCK-8 assay. It is filed as cell-based. As to conditions: PC-3, 144 h. In a few lines:
as §1

A further series has as its system L02. The experiment in a line: Cytotoxicity against human L02 assessed as reduction in cell viability incubated for 6 days by CCK-8 assay. The series is classed as cell-based. As to conditions: L02, 144 h. A digest of the protocol: as §1
For series [3], the target named is T1, Androgen receptor (Homo sapiens) (UniProt P10275).
T1 sequence (whole entry): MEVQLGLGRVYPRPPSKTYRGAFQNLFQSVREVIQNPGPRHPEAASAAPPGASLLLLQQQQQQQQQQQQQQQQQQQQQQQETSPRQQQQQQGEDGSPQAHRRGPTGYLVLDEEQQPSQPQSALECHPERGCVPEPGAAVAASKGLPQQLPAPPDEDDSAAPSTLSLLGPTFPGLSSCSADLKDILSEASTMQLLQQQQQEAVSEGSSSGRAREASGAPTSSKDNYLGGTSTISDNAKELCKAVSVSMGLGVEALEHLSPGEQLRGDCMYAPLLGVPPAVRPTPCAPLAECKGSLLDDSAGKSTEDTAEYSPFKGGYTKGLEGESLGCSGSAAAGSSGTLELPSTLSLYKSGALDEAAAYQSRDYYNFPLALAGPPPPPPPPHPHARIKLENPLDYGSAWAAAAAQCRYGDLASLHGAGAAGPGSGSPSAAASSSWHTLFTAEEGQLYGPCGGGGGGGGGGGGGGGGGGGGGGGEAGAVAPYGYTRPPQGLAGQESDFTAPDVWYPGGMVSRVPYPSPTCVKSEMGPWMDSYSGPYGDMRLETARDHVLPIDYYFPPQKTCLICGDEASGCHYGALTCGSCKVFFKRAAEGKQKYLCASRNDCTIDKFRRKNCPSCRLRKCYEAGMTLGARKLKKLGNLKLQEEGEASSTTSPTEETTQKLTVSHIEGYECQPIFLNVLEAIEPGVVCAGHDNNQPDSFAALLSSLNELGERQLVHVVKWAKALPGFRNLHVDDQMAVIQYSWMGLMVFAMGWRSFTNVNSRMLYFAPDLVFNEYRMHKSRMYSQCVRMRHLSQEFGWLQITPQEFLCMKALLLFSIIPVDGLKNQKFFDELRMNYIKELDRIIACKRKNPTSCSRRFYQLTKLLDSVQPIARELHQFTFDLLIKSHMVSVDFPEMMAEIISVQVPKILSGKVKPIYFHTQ
The experiment in a line: Inhibition of AR in human HEK293 cells assessed as decrease in receptor transactivation at 10 uM incubated for 24 hrs by dual luciferase reporter gene assay. It is filed as cell-based. In a few lines: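 HEK 293 cells transiently co-transfected with wt-AR expression vector and an androgen-responsive luciferase reporter construct. Cells given 2 nM testosterone plus 10 µM test compound (final concentrations). Read-out by luciferase, mean ± SD, n = 3.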

The test system of series [4] is LNCaP. The experiment in a line: Inhibition of AR protein expression in human LNCAP cells at 20 uM incubated for 24 hrs by Western blot analysis. It is filed as functional, cell-based. A digest of the protocol:
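LNCaP cells treated with 20 µM compound or DMSO for 24 h. AR-full protein detected by western blot with tubulin as loading control, then quantified by ImageJ grayscale analysis.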

Series [5] has as its system VCaP. The experiment in a line: Antiproliferative activity against human VCaP expressing AR assessed as reduction in cell viability at 30 uM incubated for 6 days by CCK-8 assay relative to control. Particulars: 144 h, read-out: INH.
Series [6] deals with Bromodomain-containing protein 4 (Homo sapiens) (UniProt O60885). The experiment in a line: Inhibition of BRD4 (unknown origin) by alpha-screen assay.
Series [7] has as its system VCaP. The experiment in a line: Antitumor activity against castration-resistant human VCaP cells xenografted in BALB/c mouse assessed as tumor growth inhibition at 30 mg/kg, po administered for 40 days. The series is classed as functional. As to conditions: 960 h, read-out: TGI. A digest of the protocol:
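Castration-resistant VCaP xenografts grown in male BALB/c nude mice. Animals dosed once daily for 40 days alongside a vehicle group. Tumor volume tracked over time, with tumor weights taken at end. Reported as tumor growth inhibition, mean ± SEM, N = 8-9 per group.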

Series [8] is described as follows: Solubility of compound in PBS incubated for 24 hrs by HPLC analysis. The series is classed as physicochemical. A digest of the protocol: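 Solubility determined in PBS at 25 ℃ by the saturation shake-flask method. Quantified against calibration curves.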
The nature of series [9]: Stability of compound in nutrient medium with fetal bovine serum and antibiotic incubated for 6 days by HPLC analysis. As to conditions: 144 h.

With `C[C@@H](Cn1ccc(-c2ccc(C#N)c(Cl)c2)n1)Nc1ncnc2ccccc12`, the IC50 with LNCaP [1] is 0.51 µM; with VCaP [2] it was 1.31 µM; in the series with CWR22R, 4.36 µM; in the series on PC-3, more than 30 µM; in the series with L02, 13 µM. Moreover, the inhibition entry (in series [3]; in the series with LNCaP [4]) was “Active” throughout.
Turning to `CC(O)c1ccc(C(=O)N[C@@H](C)Cn2ccc(-c3ccc(C#N)c(Cl)c3)n2)cc1` (stereo not given in full), the 50% inhibitory concentration (IC50) with LNCaP [1] is 3.69 µM; with VCaP [2] it was 0.91 µM; in the series with CWR22R, 9.05 µM; with PC-3, more than 30 µM; with L02, more than 30 µM.
Regarding `CNC(=O)c1ccc(N2C(=S)N(c3ccc(C#N)c(C(F)(F)F)c3)C(=O)C2(C)C)cc1F` [ENZALUTAMIDE], the results for the IC50 with LNCaP [1], in the series with CWR22R and in the series on PC-3 were 0.19 µM, more than 30 µM and more than 30 µM, respectively. The inhibition at 30 µM in the series on VCaP [5] came out at 50%. For the same molecule, the inhibition entry in [6] is “inactive”. Besides, in the series with VCaP [7], the inhibition in vivo at 30 mg/kg is 43%.
With `C[C@@H](Cn1ccc(-c2ccc(C#N)c(Cl)c2)n1)Nc1ccccc1`, the IC50 with LNCaP [1] is 0.71 µM; in the series on VCaP [2] it was more than 30 µM; with CWR22R it was more than 30 µM; in the series with PC-3 it was 3.21 µM; in the series on L02, 29.4 µM.
As to `CC(Cn1ccc(-c2ccc(C#N)c(Cl)c2)n1)C(=O)Nc1cccc(C(C)O)c1` (racemic), the IC50 with LNCaP [1] is 4.15 µM; with VCaP [2], more than 30 µM; in the series on PC-3, more than 30 µM. For the same molecule, the inhibition entry in series [3] was “Active”.
For `CC(O)c1cc(C(=O)N[C@@H](C)Cn2ccc(-c3ccc(C#N)c(Cl)c3)n2)[nH]n1` (stereo not given in full) [DAROLUTAMIDE], in series [8], the solubility at 24 h worked out at 223 µM (≈ 89 µg/mL). Further, the Stability result in series [9] is on record as “Stable”.
For `CC(O)c1cccc(C(=O)N[C@@H](C)Cn2ccc(-c3ccc(C#N)c(Cl)c3)n2)c1` (stereo not given in full), the IC50 in the series on LNCaP [1] was 2.28 µM; in the series on VCaP [2], 0.9 µM; in the series with CWR22R, 20.1 µM; with PC-3 it was more than 30 µM. For the same molecule, the inhibition entry in series [3] is “Active”.
For `Cc1ccnc(N[C@@H](C)Cn2ccc(-c3ccc(C#N)c(Cl)c3)n2)n1`, the IC50 is 1.33 µM in the series on LNCaP [1]; 0.85 µM with VCaP [2]; 4.76 µM with CWR22R; more than 30 µM with PC-3; more than 30 µM in the series with L02.
Regarding `C[C@@H](Cn1ccc(-c2ccc(C#N)c(Cl)c2)n1)Nc1cccnc1`, the IC50 in the series on LNCaP [1] was 0.43 µM; in the series on VCaP [2], more than 30 µM; in the series with CWR22R, 21.6 µM; in the series with PC-3 it was more than 30 µM; with L02, more than 30 µM. Besides, the inhibition entry in [3] was “Active”.
With `CC(O)c1cc(C(=O)N[C@@H](C)Cn2ccc(-c3ccc(C#N)c(Cl)c3)n2)n[nH]1` (stereo not given in full) [DAROLUTAMIDE], the concentration for half-maximal inhibition (IC50) in the series on LNCaP [1] was 1.65 µM; in the series on CWR22R it was more than 30 µM; in the series on PC-3, more than 30 µM; in the series with L02 it was more than 30 µM. Besides, the inhibition result in series [6] is “inactive”.
On to `C[C@@H](Cn1ccc(-c2ccc(C#N)c(Cl)c2)n1)Nc1cncnc1`, for which the 50% inhibitory concentration (IC50) with LNCaP [1] was 2.07 µM; in the series with VCaP [2], more than 30 µM; in the series on CWR22R, more than 30 µM; in the series with PC-3, more than 30 µM; with L02 it was more than 30 µM.
For `C[C@@H](Cn1ccc(-c2ccc(C#N)c(Cl)c2)n1)NC(=O)c1cccc(OCC(O)CO)c1` (stereo not given in full), the concentration for half-maximal inhibition (IC50) was 0.74 µM with LNCaP [1]; 0.59 µM with VCaP [2]; more than 30 µM in the series with CWR22R; more than 30 µM with PC-3; more than 30 µM with L02.
With `C[C@@H](Cn1ccc(-c2ccc(C#N)c(Cl)c2)n1)Nc1nc(Cl)nc2nc[nH]c12`, the IC50 in the series on LNCaP [1] was 2.66 µM; with VCaP [2], 2.7 µM; in the series on CWR22R, 4.38 µM; in the series with PC-3, more than 30 µM; in the series on L02, 14.5 µM.
Regarding `C[C@@H](Cn1ccc(-c2ccc(C#N)c(Cl)c2)n1)Nc1ncccn1`, the IC50 with LNCaP [1] was 1.18 µM; in the series on VCaP [2] it was 0.48 µM; in the series with CWR22R, 12.5 µM; in the series with PC-3 it was more than 30 µM; in the series on L02, more than 30 µM.
